Test [1] can be described thus: Minimum inhibitory concentration required against […] faecalis ATCC strain was determined. Particulars: Enterococcus faecalis. It counts as functional. The gist of the method: (§1)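 MICs against aerobic bacteria were determined by broth microdilution as recommended by NCCLS. Each compound was tested once against each strain. Standard error per run is 1 dilution.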

The next test has as its system Bacillus subtilis. Nature of the test: Minimum inhibitory concentration required against Bacillus subtilis was determined. It counts as functional. The gist of the method: as §1
Another test concerns Streptococcus pneumoniae. Nature of the test: Minimum inhibitory concentration required against Streptococcus pneumoniae. It counts as functional. The gist of the method: as §1
Another test relates to Enterococcus faecalis. Nature of the test: Minimum inhibitory concentration required against Enterococcus faecalis VRE strain was determined. It counts as functional. The gist of the method: as §1
Test [2] concerns the target T1, Holo-[acyl-carrier-protein] synthase (Bacillus subtilis (strain 168), UniProt P96618).
T1 sequence (P96618 whole entry): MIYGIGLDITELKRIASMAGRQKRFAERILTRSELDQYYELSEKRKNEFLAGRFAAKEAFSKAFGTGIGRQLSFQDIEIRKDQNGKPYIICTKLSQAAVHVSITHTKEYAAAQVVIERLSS
Nature of the test: In vitro inhibitory activity against Holo-[acyl-carrier-protein] synthase was determined using Bacillus subtilis GST-Acp-HTRFassay. The gist of the method: (§2)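 B. subtilis AcpS at 15 ng/mL was incubated with biotin-CoA and GST-ACP as acceptor. Buffer was 50 mM Tris·HCl pH 8.0 with 7.5 mM MgCl2, 3.75 mM DTT, 0.0375% Tween-20 and BSA. The reaction ran 3 h at room temperature. It was stopped with EDTA/KF containing europium cryptate anti-GST antibody plus streptavidin–allophycocyanin, and read by HTRF. Standard error per run is 10%.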

Test [3] deals with T1, Holo-[acyl-carrier-protein] synthase. Nature of the test: In vitro inhibitory activity against acyl carrier protein synthase (AcpS) in Bacillus subtilis GST-Acp-HTRFassay. The gist of the method:
as §2

Values after ≈ are worked out from the molar mass of the structure shown. Where only a bound is given, the exact number is not on record here.

With `O=C(O)c1cc(Br)ccc1/N=C/c1nc(-c2ccc(C(F)(F)F)c(F)c2)oc1O`, the MIC in test [1] is 25 µM (≈ 11.8 µg/mL); with Bacillus subtilis it was 50 µM (≈ 23.7 µg/mL); in the test with Streptococcus pneumoniae, 12.5 µM (≈ 5.91 µg/mL); against Enterococcus faecalis, 25 µM (≈ 11.8 µg/mL). The IC50 in test [2] worked out at 1500 nM.

Take `O=C(O)c1cc(Cl)ccc1/N=C/c1nc(-c2ccc(C(F)(F)F)c(F)c2)oc1O`: the MIC in test [1] was found to be 50 µM (≈ 21.4 µg/mL); against Bacillus subtilis, 50 µM (≈ 21.4 µg/mL); in the test on Streptococcus pneumoniae it was 12.5 µM (≈ 5.36 µg/mL); in the test on Enterococcus faecalis it was 50 µM (≈ 21.4 µg/mL). Further, the midpoint of inhibition in test [2], the IC50, lay at 1100 nM.

For `O=C(O)c1cc(F)ccc1/N=C/c1nc(-c2ccc(C(F)(F)F)cc2)oc1O`, the MIC was found to be 100 µM (≈ 39.4 µg/mL) in test [1], 200 µM (≈ 78.9 µg/mL) with Bacillus subtilis, 100 µM (≈ 39.4 µg/mL) against Streptococcus pneumoniae and 200 µM (≈ 78.9 µg/mL) in the test with Enterococcus faecalis. Half-maximal inhibition in test [2] (IC50) was put at 1900 nM.

For `CC(=O)Nc1ccc(/N=C/c2nc(-c3ccc(C(F)(F)F)c(F)c3)oc2O)c(C(=O)O)c1`, the MIC in test [1] was over 200 µM; against Bacillus subtilis, over 200 µM; in the test with Streptococcus pneumoniae, 200 µM (≈ 90.3 µg/mL); with Enterococcus faecalis, over 200 µM. 130 nM corresponded to half-maximal inhibition in test [2] (IC50).

Turning to `Cc1ccc(/N=C/c2nc(-c3ccc(C(F)(F)F)cc3)oc2O)c(C(=O)O)c1`, the MIC in test [1] is over 200 µM; against Bacillus subtilis, 100 µM (≈ 39 µg/mL); with Streptococcus pneumoniae, 100 µM (≈ 39 µg/mL); in the test on Enterococcus faecalis, 100 µM (≈ 39 µg/mL). This compound also showed an IC50 in test [2] of 830 nM.

`O=C(O)c1cc(I)ccc1/N=C/c1nc(-c2ccc(Cl)cc2)oc1O`: the MIC worked out at 25 µM (≈ 11.7 µg/mL) in test [1], 200 µM (≈ 93.7 µg/mL) in the test on Bacillus subtilis, 12.5 µM (≈ 5.86 µg/mL) in the test on Streptococcus pneumoniae and 50 µM (≈ 23.4 µg/mL) with Enterococcus faecalis. In test [2], this compound came in with an IC50 of 1300 nM.

Regarding `O=C(O)c1cc(Br)c(Cl)cc1/N=C/c1nc(-c2ccc(Cl)cc2)oc1O`, the MIC (in test [1]; in the test on Bacillus subtilis) was over 200 µM each time. This compound had an IC50 in test [2] of over 20000 nM.

Consider `Cc1ccc(/N=C/c2nc(-c3cccc(OC(F)(F)F)c3)oc2O)c(C(=O)O)c1`, for which the MIC in test [1] was 200 µM (≈ 81.3 µg/mL); against Bacillus subtilis it was 25 µM (≈ 10.2 µg/mL); in the test on Streptococcus pneumoniae, 25 µM (≈ 10.2 µg/mL); in the test with Enterococcus faecalis it was 100 µM (≈ 40.6 µg/mL). The compound also displayed an IC50 in test [3] of 4400 nM.

As to `O=C(O)c1ccccc1/N=C/c1nc(-c2ccc(Cl)cc2)oc1O`, the MIC (in test [1]; in the test on Bacillus subtilis; against Streptococcus pneumoniae; in the test on Enterococcus faecalis) was over 200 µM throughout. In test [2], this compound registered an IC50 of 15000 nM.

As to `O=C(O)c1cc(Br)ccc1/N=C/c1nc(-c2cccc(OC(F)(F)F)c2)oc1O`, the MIC in test [1] is 50 µM (≈ 23.6 µg/mL); with Bacillus subtilis, 25 µM (≈ 11.8 µg/mL); in the test on Streptococcus pneumoniae it was 12.5 µM (≈ 5.89 µg/mL); in the test on Enterococcus faecalis it was 25 µM (≈ 11.8 µg/mL). The same compound displayed an IC50 in test [2] of 15000 nM.

As for `COc1ccc(-c2nc(/C=N/c3ccc(F)cc3C(=O)O)c(O)o2)cc1`, the MIC (in test [1]; with Bacillus subtilis) was over 200 µM each time. The compound also returned an IC50 in test [2] of over 20000 nM.

For the compound `O=C(O)c1cc(Cl)ccc1/N=C/c1nc(-c2cccc(OC(F)(F)F)c2)oc1O`, the MIC was 100 µM (≈ 42.7 µg/mL) in test [1], 50 µM (≈ 21.3 µg/mL) against Bacillus subtilis, 25 µM (≈ 10.7 µg/mL) in the test with Streptococcus pneumoniae and 50 µM (≈ 21.3 µg/mL) with Enterococcus faecalis. Besides, the IC50 in test [2] was 20000 nM.

Regarding `O=C(O)c1ccccc1/N=C/c1nc(-c2ccccc2)oc1O`, the IC50 in test [2] was over 20000 nM.

On to `Cc1ccc(/N=C/c2nc(-c3ccc(C(F)(F)F)c(F)c3)oc2O)c(C(=O)O)c1`, for which the MIC in test [1] worked out at 100 µM (≈ 40.8 µg/mL); in the test with Bacillus subtilis it was 25 µM (≈ 10.2 µg/mL); in the test on Streptococcus pneumoniae, 25 µM (≈ 10.2 µg/mL); against Enterococcus faecalis it was 100 µM (≈ 40.8 µg/mL). In test [2], this compound showed an IC50 of 270 nM.

Turning to `O=C(O)c1cc(F)ccc1/N=C/c1nc(-c2ccc(Cl)cc2)oc1O`, the MIC in test [1] is 100 µM (≈ 36.1 µg/mL); in the test with Bacillus subtilis, over 200 µM; in the test with Streptococcus pneumoniae it was 200 µM (≈ 72.1 µg/mL); in the test with Enterococcus faecalis, 100 µM (≈ 36.1 µg/mL). The compound also yielded an IC50 in test [2] of 2100 nM.

In the case of `O=C(O)c1cc(Br)ccc1/N=C/c1nc(-c2ccc(Cl)cc2)oc1O`, the MIC in test [1] was 100 µM (≈ 42.2 µg/mL); in the test with Bacillus subtilis, over 200 µM; in the test with Streptococcus pneumoniae it was 100 µM (≈ 42.2 µg/mL); in the test on Enterococcus faecalis, 200 µM (≈ 84.3 µg/mL). The compound also returned an IC50 in test [2] of 3400 nM.

On to `O=C(O)c1cc(Br)c(Cl)cc1/N=C/c1nc(-c2ccc(C(F)(F)F)cc2)oc1O`, for which the MIC is 100 µM (≈ 49 µg/mL) in test [1], over 200 µM in the test on Bacillus subtilis, 100 µM (≈ 49 µg/mL) in the test on Streptococcus pneumoniae and 50 µM (≈ 24.5 µg/mL) in the test on Enterococcus faecalis. Also, inhibition in test [2] was half-maximal at 2000 nM (IC50).

One may read the MIC as the least concentration at which growth counts as inhibited. Higher therefore signals weaker potency. The IC50 is the midpoint of a concentration-inhibition curve.

Source of the values: ChEMBL document CHEMBL1137973, “Anthranilate 4H-oxazol-5-ones: novel small molecule antibacterial acyl carrier protein synthase (AcpS) inhibitors” (Bioorg Med Chem Lett, 2004).
